In ChEMBL document CHEMBL4706526, “The HIV-1 maturation inhibitor, EP39, interferes with the dynamic helix-coil equilibrium of the CA-SP1 junction of Gag” (Eur J Med Chem, 2020):
Calls of active or inactive are those of the source. No cut-off for these calls is given here.

Assays:
[1] = tested on: Human immunodeficiency virus 1; assay: Binding affinity to HIV-1NL4-3 15N-labeled C-terminal domain CA-SP1-NC cleavage site of Gag-Pol protein harboring W184A/M185A mutant expressed in Escherichia coli assessed as change in resonances at CA 220/225 to 229 and Nc 248 to 253/ 256 residues by 1H-15N SOFAST-HMQC spectroscopic analysis
How it was run: (§1)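 1H-15N SOFAST-HMQC of 300 μM 15N-labelled CA-CTD(W184A/M185A)-SP1-NC, without and with ligand. Buffer: 25 mM Na acetate pH 6.5, 25 mM NaCl, 0.1 mM ZnCl2, 0.1 mM 2-mercaptoethanol, 10% D2O. Recorded at 303 K, 600 MHz, cryoprobe. Ligand from ~60 mM DMSO-d6 stock. Control sample held protein plus the same DMSO-d6 amount.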

[2] = tested on: Human immunodeficiency virus 1; assay: Binding affinity to HIV-1NL4-3 15N-labeled C-terminal domain CA-SP1-NC cleavage site of Gag-Pol protein harboring W184A/M185A mutant expressed in Escherichia coli assessed as change in chemical shift perturbation at CA 218 to NC 257 residues by 1H-15N SOFAST-HMQC spectroscopic analysis; how it was run: as §1
[3] = tested on: Human immunodeficiency virus 1; assay: Binding affinity to HIV-1NL4-3 15N-labeled C-terminal domain CA-SP1-NC cleavage site of Gag-Pol protein harboring W184A/M185A mutant expressed in Escherichia coli assessed as change in peak intensity at CA 218 to NC 257 residues by 1H-15N SOFAST-HMQC spectroscopic analysis; how it was run: as §1
[4] = Binding affinity to HIV-1NL4-3 15N-labeled C-terminal domain CA-SP1-NC at V221 residue cleavage site of Gag-Pol protein harboring W184A/M185A mutant expressed in Escherichia coli by 1H-15N SOFAST-HMQC spectroscopic analysis; set-up: species or system Human immunodeficiency virus 1
How it was run: (§2)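 300 μM 15N-labelled CA-CTD(W184A/M185A)-SP1-NC in acetate buffer (25 mM Na acetate pH 6.5, 25 mM NaCl, 0.1 mM ZnCl2, 0.1 mM 2-mercaptoethanol, 10% D2O), 303 K, 600 MHz with cryoprobe. Ligand added from ~60 mM DMSO-d6 stock; reference 1H-15N SOFAST-HMQC recorded first. Per-residue Kd from non-linear fit of chemical shift perturbation vs ligand concentration, one-site model plus linear non-specific term.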

[5] = Binding affinity to HIV-1NL4-3 15N-labeled C-terminal domain CA-SP1-NC at L231 residue cleavage site of Gag-Pol protein harboring W184A/M185A mutant expressed in Escherichia coli by 1H-15N SOFAST-HMQC spectroscopic analysis; set-up: species or system Human immunodeficiency virus 1; how it was run: as §2
[6] = Binding affinity to HIV-1NL4-3 15N-labeled C-terminal domain CA-SP1-NC at A232 residue cleavage site of Gag-Pol protein harboring W184A/M185A mutant expressed in Escherichia coli by 1H-15N SOFAST-HMQC spectroscopic analysis; set-up: species or system Human immunodeficiency virus 1; how it was run: as §2
[7] = Binding affinity to HIV-1NL4-3 15N-labeled C-terminal domain CA-SP1-NC at E233 residue cleavage site of Gag-Pol protein harboring W184A/M185A mutant expressed in Escherichia coli by 1H-15N SOFAST-HMQC spectroscopic analysis; set-up: species or system Human immunodeficiency virus 1; how it was run: as §2
[8] = Binding affinity to HIV-1NL4-3 15N-labeled C-terminal domain CA-SP1-NC at M235 residue cleavage site of Gag-Pol protein harboring W184A/M185A mutant expressed in Escherichia coli by 1H-15N SOFAST-HMQC spectroscopic analysis; set-up: species or system Human immunodeficiency virus 1; how it was run: as §2
[9] = Binding affinity to HIV-1NL4-3 15N-labeled C-terminal domain CA-SP1-NC at S236 residue cleavage site of Gag-Pol protein harboring W184A/M185A mutant expressed in Escherichia coli by 1H-15N SOFAST-HMQC spectroscopic analysis; set-up: species or system Human immunodeficiency virus 1; how it was run: as §2
[10] = Binding affinity to HIV-1NL4-3 15N-labeled C-terminal domain CA-SP1-NC at Q237 residue cleavage site of Gag-Pol protein harboring W184A/M185A mutant expressed in Escherichia coli by 1H-15N SOFAST-HMQC spectroscopic analysis; set-up: species or system Human immunodeficiency virus 1; how it was run: as §2
[11] = Binding affinity to HIV-1NL4-3 15N-labeled C-terminal domain CA-SP1-NC at V238 residue cleavage site of Gag-Pol protein harboring W184A/M185A mutant expressed in Escherichia coli by 1H-15N SOFAST-HMQC spectroscopic analysis; set-up: species or system Human immunodeficiency virus 1; how it was run: as §2
[12] = Binding affinity to HIV-1NL4-3 15N-labeled C-terminal domain CA-SP1-NC at T239 residue cleavage site of Gag-Pol protein harboring W184A/M185A mutant expressed in Escherichia coli by 1H-15N SOFAST-HMQC spectroscopic analysis; set-up: species or system Human immunodeficiency virus 1; how it was run: as §2
[13] = Binding affinity to HIV-1NL4-3 15N-labeled C-terminal domain CA-SP1-NC at T257 residue cleavage site of Gag-Pol protein harboring W184A/M185A mutant expressed in Escherichia coli by 1H-15N SOFAST-HMQC spectroscopic analysis; set-up: species or system Human immunodeficiency virus 1; how it was run: as §2
[14] = tested on: Human immunodeficiency virus 1; assay: Binding affinity to HIV-1NL4-3 15N-labeled C-terminal domain CA-SP1-NC cleavage site of Gag-Pol protein harboring W184A/M185A mutant expressed in Escherichia coli assessed as change in peak intensity at CA 225 to 229/NC 248 to 251 residues by NMR analysis
[15] = tested on: Human immunodeficiency virus 1; assay: Binding affinity to HIV-1NL4-3 15N-labeled C-terminal domain CA-SP1-NC cleavage site of Gag-Pol protein harboring W184A/M185A mutant expressed in Escherichia coli assessed as formation of QVT motif at SP1 232 to 239 residues by NMR analysis
[16] = tested on: Human immunodeficiency virus 1; assay: Binding affinity to HIV-1NL4-3 15N-labeled C-terminal domain CA-SP1-NC cleavage site of Gag-Pol protein harboring W184A/M185A mutant expressed in Escherichia coli assessed as HetNOE value at SP1 T239 residues by NMR analysis (reference value: -0.324No_unit)

Structure (SMILES): C=C(C)[C@@H]1CC[C@]2(C(=O)NCCN)CC[C@]3(C)[C@@H](CC[C@@H]4[C@@]5(C)CC[C@H](OC(=O)CC(C)(C)C(=O)O)C(C)(C)[C@@H]5CC[C@]43C)[C@@H]12
- Activity [1]: Active
- Activity [2]: Active
- Activity [3]: Active
- Kd [4]: 670 µM
- Kd [5]: 678 µM
- Kd [6]: 692 µM
- Kd [7]: 237 µM
- Kd [8]: 235 µM
- Kd [9]: 180 µM
- Kd [10]: 154 µM
- Kd [11]: 204 µM
- Kd [12]: 52.5 µM
- Kd [13]: 308 µM
- Activity [14]: Active
- Activity [15]: Active
- Activity [16]: -0.164
